In ChEMBL document CHEMBL1909525, “Synthesis and anticonvulsant activity of novel 2,6-diketopiperazine derivatives. Part 1: perhydropyrrole[1,2-a]pyrazines” (Eur J Med Chem, 2011):
The source made the active and inactive calls. The rule behind the calls is not given here.

Tests used:
Mus musculus [1] = test: Anticonvulsant activity in albino Carworth Farms No.1 mouse assessed as protection against maximal electroshock-induced seizure at 30 mg/kg, ip after 0.5 hrs; type: functional, organism-based; set-up: dose 30 mg/kg
How it was run: (§1)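 Mouse MES test with compound given i.p. (30, 100 or 300 mg/kg) in 0.5% methylcellulose; tested at 0.5 and 4 h. Corneal stimulus of 50 mA at 60 Hz for 0.2 s, electrodes primed with 0.5% butacaine in 0.9% NaCl. Protection is abolition of hindlimb tonic extension; scored as protected/tested.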

Mus musculus [2] = test: Anticonvulsant activity in albino Carworth Farms No.1 mouse assessed as protection against subcutaneous metrazol-induced seizure at 30 mg/kg, ip after 0.5 hrs; type: functional, organism-based; set-up: dose 30 mg/kg
How it was run: (§2)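 Mouse scMET test. Compound given i.p. (30, 100 or 300 mg/kg) in 0.5% methylcellulose. Pentylenetetrazole 85 mg/kg (CD97) given s.c. at 0.5 or 4 h, then mice observed for 30 min. Protection is absence of clonic spasms; scored as protected/tested.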

Rattus norvegicus [3] = test: Toxicity in albino Sprague-Dawley rat pilocarpine-induced status epilepticus model assessed as change in body weight in non-protected rat at 600 mg/kg, ip measured after 24 hrs of time from first stage 3 seizures; type: organism-based; set-up: dose 600 mg/kg, route intraperitoneal; settings: in vivo
How it was run: (§3)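 Pilocarpine-induced status prevention in male albino Sprague-Dawley rats (150–180 g). Compound given i.p. and followed by a pilocarpine challenge. Animals were sorted as protected or non-protected, and average body weight change (g) ± S.E.M. was recorded for each group.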

Mus musculus [4] = test: Neurotoxicity in albino Carworth Farms No.1 mouse assessed as motor impairment at 300 mg/kg, ip after 4 hrs by rotarod test; type: toxicity, organism-based; set-up: dose 300 mg/kg, route intraperitoneal; settings: in vivo
How it was run: (§4)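 Rotorod neurotoxicity in mice at 6 r.p.m. Compound given i.p. (30, 100, 300 mg/kg) in 0.5% methylcellulose; tested at 30 min and 4 h. Impairment is inability to keep equilibrium on the rod for a given time; scored as impaired/tested.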

Mus musculus [5] = test: Anticonvulsant activity in albino Carworth Farms No.1 mouse assessed as protection against maximal electroshock-induced seizure at 30 mg/kg, ip after 4 hrs; type: functional, organism-based; set-up: dose 30 mg/kg; how it was run: as §1
Mus musculus [6] = test: Anticonvulsant activity in albino Carworth Farms No.1 mouse assessed as protection against subcutaneous metrazol-induced seizure at 300 mg/kg, ip after 4 hrs; type: functional, organism-based; set-up: dose 300 mg/kg; how it was run: as §2
Mus musculus [7] = test: Anticonvulsant activity in albino Carworth Farms No.1 mouse assessed as protection against subcutaneous metrazol-induced seizure at 100 mg/kg, ip after 0.5 hrs; type: functional, organism-based; set-up: dose 100 mg/kg; how it was run: as §2
Mus musculus [8] = test: Anticonvulsant activity in albino Carworth Farms No.1 mouse assessed as protection against maximal electroshock-induced seizure at 300 mg/kg, ip after 0.5 hrs; type: functional, organism-based; set-up: dose 300 mg/kg; how it was run: as §1
Mus musculus [9] = test: Anticonvulsant activity in ip dosed albino Carworth Farms No.1 mouse assessed as time needs to show peak effect for protection against maximal electroshock-induced seizure; type: functional
Rattus norvegicus [10] = test: Anticonvulsant activity in albino Sprague-Dawley rat assessed as protection against pilocarpine-induced status epilepticus at 600 mg/kg, ip measured after time from first stage 3 seizures; type: functional, organism-based; set-up: dose 600 mg/kg
How it was run: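 Male albino Sprague-Dawley rats (150–180 g) given compound i.p., then a pilocarpine challenge dose immediately (0 min) or 30 min after treatment. Outcome scored as protection or no protection from epileptic seizures, reported as number protected/number tested.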

Mus musculus [11] = test: Anticonvulsant activity in albino Carworth Farms No.1 mouse assessed as protection against maximal electroshock-induced seizure at 100 mg/kg, ip after 0.5 hrs; type: functional, organism-based; set-up: dose 100 mg/kg; how it was run: as §1
Mus musculus [12] = test: Anticonvulsant activity in albino Carworth Farms No.1 mouse assessed as protection against subcutaneous metrazol-induced seizure at 300 mg/kg, ip after 0.5 hrs; type: functional, organism-based; set-up: dose 300 mg/kg; how it was run: as §2
Mus musculus [13] = test: Anticonvulsant activity in albino Carworth Farms No.1 mouse assessed as protection against maximal electroshock-induced seizure at 100 mg/kg, ip after 4 hrs; type: functional, organism-based; set-up: dose 100 mg/kg; how it was run: as §1
Mus musculus [14] = test: Neurotoxicity in albino Carworth Farms No.1 mouse assessed as motor impairment at 100 mg/kg, ip after 0.5 hrs by rotarod test; type: toxicity, organism-based; set-up: dose 100 mg/kg, route intraperitoneal; settings: in vivo; how it was run: as §4
Rattus norvegicus [15] = test: Toxicity in albino Sprague-Dawley rat pilocarpine-induced status epilepticus model assessed as change in body weight in protected rat at 600 mg/kg, ip measured after 24 hrs of time from first stage 3 seizures; type: organism-based; set-up: dose 600 mg/kg, route intraperitoneal; settings: in vivo; how it was run: as §3
Mus musculus [16] = test: Anticonvulsant activity in albino Carworth Farms No.1 mouse assessed as protection against subcutaneous metrazol-induced seizure at 100 mg/kg, ip after 4 hrs; type: functional, organism-based; set-up: dose 100 mg/kg; how it was run: as §2
Mus musculus [17] = test: Anticonvulsant activity in ip dosed albino Carworth Farms No.1 mouse assessed as protection against subcutaneous metrazol-induced seizure after 0.25 hrs; type: functional; settings: albino Carworth Farms No.1, 0.25 h
How it was run: (§5)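 Mouse quantification at the time of peak effect, compound given i.p. in 0.5% methylcellulose. Groups of at least eight mice received varied doses until at least two points fell between 100 and 0% response. ED50 (MES, scMET) and TD50 (rotorod) with 95% CI by probit analysis (Finney). PI = TD50/ED50 MES.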

Mus musculus [18] = test: Anticonvulsant activity in ip dosed albino Carworth Farms No.1 mouse assessed as protection against maximal electroshock-induced seizure after 0.25 hrs; type: functional; settings: albino Carworth Farms No.1, ip; how it was run: as §5
Mus musculus [19] = test: Neurotoxicity in albino Carworth Farms No.1 mouse assessed as motor impairment at 30 mg/kg, ip after 4 hrs by rotarod test; type: toxicity, organism-based; set-up: dose 30 mg/kg, route intraperitoneal; settings: in vivo; how it was run: as §4
Mus musculus [20] = species on record: Mus musculus; test: Protective index, ratio of TD50 for albino Carworth Farms No.1 mouse to ED50 for albino Carworth Farms No.1 mouse by maximal electroshock-induced seizure test; type: functional
How it was run: (§6)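 Mouse quantification at the time of peak effect, compound given i.p. in 0.5% methylcellulose. Groups of at least eight mice received varied doses until at least two points fell between 100 and 0% response. PI = TD50/ED50 MES.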

[21] = Neurotoxicity in ip dosed albino Carworth Farms No.1 mouse assessed as motor impairment after 0.25 hrs by rotarod test; type: toxicity, organism-based; settings: Carworth Farms No.1 (albino), in vivo; how it was run: as §6
Mus musculus [22] = test: Neurotoxicity in albino Carworth Farms No.1 mouse assessed as motor impairment at 30 mg/kg, ip after 0.5 hrs by rotarod test; type: toxicity, organism-based; set-up: dose 30 mg/kg, route intraperitoneal; settings: in vivo; how it was run: as §4
Mus musculus [23] = test: Anticonvulsant activity in albino Carworth Farms No.1 mouse assessed as protection against maximal electroshock-induced seizure at 300 mg/kg, ip after 4 hrs; type: functional, organism-based; set-up: dose 300 mg/kg; how it was run: as §1
Mus musculus [24] = test: Neurotoxicity in albino Carworth Farms No.1 mouse assessed as motor impairment at 300 mg/kg, ip after 0.5 hrs by rotarod test; type: toxicity, organism-based; set-up: dose 300 mg/kg, route intraperitoneal; settings: in vivo; how it was run: as §4
Mus musculus [25] = test: Anticonvulsant activity in albino Carworth Farms No.1 mouse assessed as protection against subcutaneous metrazol-induced seizure at 30 mg/kg, ip after 4 hrs; type: functional, organism-based; set-up: dose 30 mg/kg; how it was run: as §2
Mus musculus [26] = test: Toxicity in albino Carworth Farms No.1 mouse subcutaneous metrazol-induced seizure model assessed as myoclonic jerk at 300 mg/kg, ip after 0.5 hrs; type: organism-based; set-up: dose 300 mg/kg; settings: in vivo, sc
Mus musculus [27] = test: Toxicity in albino Carworth Farms No.1 mouse assessed as death following tonic extension at 300 mg/kg, ip after 0.5 hrs by rotarod test; type: organism-based; set-up: dose 300 mg/kg, route intraperitoneal; settings: in vivo
How it was run: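 Mice (18–25 g) were given 30, 100 or 300 mg/kg i.p. in 0.5% (v/v) aqueous methylcellulose. Neurotoxicity was checked on a 6 r.p.m. rotorod 30 min and 4 h after dosing and scored as inability to keep equilibrium. Death following tonic extension and sedation were recorded as observations (number of animals/number tested).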

| SMILES | Activity (Mus musculus [1]) | Activity (Mus musculus [2]) | Activity (Mus musculus [4]) | Activity (Mus musculus [5]) | Activity (Mus musculus [6]) | Activity (Mus musculus [7]) | Activity (Mus musculus [8]) | Activity (Mus musculus [11]) | Activity (Mus musculus [12]) | Activity (Mus musculus [13]) | Activity (Mus musculus [14]) | Activity (Mus musculus [16]) | Activity (Mus musculus [19]) | Activity (Mus musculus [22]) | Activity (Mus musculus [23]) | Activity (Mus musculus [24]) | Activity (Mus musculus [25]) | further results |
| --- | --- | --- | --- | --- | --- | --- | --- | --- | --- | --- | --- | --- | --- | --- | --- | --- | --- | --- |
| Cl.O=C1[C@H](c2ccccc2)N2CCC[C@H]2C(=O)N1CCc1ccccc1 | inactive | inactive | Non-toxic | inactive | inactive | inactive | Active | Active | inactive | inactive | Non-toxic | inactive | Non-toxic | Non-toxic | Active | Non-toxic | inactive | Activity (Rattus norvegicus [3]): -18.8 g; Time (Mus musculus [9]): 0.25 h; Activity (Rattus norvegicus [10]): inactive; Activity (Rattus norvegicus [15]): -10 g; ED50 (Mus musculus [17]): > 200 mg/kg; ED50 (Mus musculus [18]): 80.6 mg/kg; Ratio TD50/ED50 (Mus musculus [20]): 2.2; TD50 at 0.25 h [21]: 178 mg/kg |
| Cl.O=C1CN2CCC[C@H]2C(=O)N1CCc1ccccc1 | inactive | inactive | Non-toxic | inactive | inactive | inactive | Active | inactive | Active | inactive | Non-toxic | inactive | Non-toxic | Non-toxic | Active | Toxic | inactive | Activity (Mus musculus [26]): Toxic; Activity (Mus musculus [27]): Toxic |
